# Measured values from different studies.
# Each line is one published result; the experiments were not run side by side.
# Medium: plasma
Compound,host,route,dose,setting,AUC(0-t)
O=C1CCC(N2Cc3cc(C4CCN(Cc5ccccc5)CC4)ccc3C2=O)C(=O)N1 (centres unmarked),male Sprague-Dawley rat,intravenous,1 mg/kg,,0.309 µg·h/mL
C=CC(=O)N1CCC([C@@H]2CCNc3c(C(N)=O)c(-c4ccc(Oc5ccccc5)cc4)nn32)CC1,Sprague-Dawley rat,oral,16 mg/kg,,1.45 µg·h/mL
CCCCC(=O)Nc1ccc(-c2ccc3ncn(CCC)c(=O)c3c2)cn1,male rat,oral,10 mg/kg,,1.2 µg·h/mL
Nc1ccn([C@@H]2O[C@H](CO)[C@@H](O)C2(F)F)c(=O)n1,male Sprague-Dawley rat,intraperitoneal,5 mg/kg,,22.9 µg·h/mL
CCCc1nc2c(C)cc(-c3nc4ccccc4n3C)cc2n1Cc1ccc(-c2ccccc2C(=O)O)cc1,male Sprague-Dawley rat,oral,8 mg/kg,single dose,1.94 µg·h/mL
COc1ccc(-c2coc3cc(O)cc(O)c3c2=O)cc1,rat,intravenous,2 mg/kg,,0.637 µg·h/mL
C[C@H]1Oc2cc(cnc2N)-c2c(nn(C)c2C#N)CN(C)C(=O)c2ccc(F)cc21,male Sprague-Dawley rat,oral,50 mg/kg,single dose,24.8 µg·h/mL
COc1cc(-c2cc(C(C)=O)n3ccccc23)c(OC)cc1Cn1ccnc1,male Sprague-Dawley rat,intravenous,5 mg/kg,,4.28 µg·h/mL
CONC(=O)c1cccc2c1cc(C)n2-c1nc2c(c(NCc3ccccc3)n1)CCCN2,male Sprague-Dawley rat,oral,10 mg/kg,single dose,0.0238 µg·h/mL
COc1ccc(N(Cc2csc(-c3ccccc3)n2)C(=O)CCCCCC(=O)NO)cc1,female Sprague-Dawley rat,oral,30 mg/kg,,0.0184 µg·h/mL
Cc1ccc2c(c1)C(=O)[C@]1(O)CCN(c3ccc4nc(C)ccc4c3)C1=N2.Cl,female rat,subcutaneous,40 mg/kg,"multiple doses, once daily",17 µM·h
CCOc1c([C@H](C)n2nc(C)c3c(N)ncnc32)cc(Cl)c(F)c1[C@@H]1CNC(=O)C1,male Sprague-Dawley rat,oral,2 mg/kg,single dose,4.58 µg·h/mL
COc1nc(-c2cccc(-c3ccccc3)c2C)ccc1CNCCNC(=O)CCCCCCCCCCC(=O)N1CCN(CCNC(=O)c2cc3c(=O)n4cccc(C)c4nc3n(CCc3cccs3)c2=N)CC1,male Sprague-Dawley rat,intravenous,2 mg/kg,,1.62 µg·h/mL
CCCCCCCCCC(=O)N[C@@H](Cc1c[nH]c2ccccc12)C(=O)N[C@H](CC(N)=O)C(=O)N[C@@H](CC(=O)O)C(=O)N[C@@H]1C(=O)NCC(=O)N[C@@H](CCCN)C(=O)N[C@@H](CC(=O)O)C(=O)N[C@H](C)C(=O)N[C@@H](CC(=O)O)C(=O)NCC(=O)N[C@H](CO)C(=O)N[C@@H]([C@H](C)CC(=O)O)C(=O)N[C@@H](CC(=O)c2ccccc2N)C(=O)O[C@@H]1C,male Wistar rat,subcutaneous,125 mg/kg,single dose,2450 µg·h/mL
CC(=O)c1c(C)c2cnc(Nc3ccc(N4CCNCC4)cn3)nc2n(C2CCCC2)c1=O,male Sprague-Dawley rat,intravenous,5 mg/kg,,1.91 µg·h/mL
C1=C/COCc2cc(ccc2OCCN2CCCC2)Nc2nccc(n2)-c2cccc(c2)COC/1,male Sprague-Dawley rat,oral,36 mg/kg,,3.12 µg·h/mL
Cn1c(=O)c2[nH]cnc2n(C)c1=O,male Sprague-Dawley rat,intravenous,11.25 mg/kg,,24.9 µg·h/mL
